For this assay, the target named is T1, Extracellular calcium-sensing receptor (Rattus norvegicus) (UniProt P48442).
T1 sequence (whole entry): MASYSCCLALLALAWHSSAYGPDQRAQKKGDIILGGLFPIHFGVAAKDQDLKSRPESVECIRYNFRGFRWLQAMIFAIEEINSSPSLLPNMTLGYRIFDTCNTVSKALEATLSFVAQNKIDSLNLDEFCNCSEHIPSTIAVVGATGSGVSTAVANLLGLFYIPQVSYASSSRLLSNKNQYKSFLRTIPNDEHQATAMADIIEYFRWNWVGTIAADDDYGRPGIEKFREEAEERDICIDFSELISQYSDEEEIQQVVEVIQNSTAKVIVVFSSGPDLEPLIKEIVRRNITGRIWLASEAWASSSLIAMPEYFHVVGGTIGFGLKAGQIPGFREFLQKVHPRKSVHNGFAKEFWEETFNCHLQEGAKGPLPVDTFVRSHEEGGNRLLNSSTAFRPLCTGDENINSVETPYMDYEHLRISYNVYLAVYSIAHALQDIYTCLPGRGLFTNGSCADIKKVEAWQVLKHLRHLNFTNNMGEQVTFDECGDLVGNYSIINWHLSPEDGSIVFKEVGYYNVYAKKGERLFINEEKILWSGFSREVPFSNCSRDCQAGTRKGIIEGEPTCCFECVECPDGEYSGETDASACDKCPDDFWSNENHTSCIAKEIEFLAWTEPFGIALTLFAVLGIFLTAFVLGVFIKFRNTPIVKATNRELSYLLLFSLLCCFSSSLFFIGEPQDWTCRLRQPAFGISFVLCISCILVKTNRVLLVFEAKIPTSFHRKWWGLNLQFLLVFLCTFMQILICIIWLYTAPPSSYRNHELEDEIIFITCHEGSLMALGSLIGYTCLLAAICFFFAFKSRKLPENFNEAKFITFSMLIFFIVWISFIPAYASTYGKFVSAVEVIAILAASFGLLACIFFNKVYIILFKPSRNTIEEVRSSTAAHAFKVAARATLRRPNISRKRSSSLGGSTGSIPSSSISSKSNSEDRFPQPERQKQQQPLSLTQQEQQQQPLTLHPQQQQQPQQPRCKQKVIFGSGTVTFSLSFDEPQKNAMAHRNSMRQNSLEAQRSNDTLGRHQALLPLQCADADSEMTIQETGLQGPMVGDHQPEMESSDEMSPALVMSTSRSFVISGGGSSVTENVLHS
Put plainly: Compound was evaluated for accumulation of [3H]- IP in CHO (CaSR) cells expressing rat cloned calcium sensing receptor. Type of assay: functional, cell-based. A digest of the protocol: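 CHO cells stably transfected with calcium sensing receptor cloned from rat brain. Grown in basal Ham's F-12 (0.3 mM Ca2+, 0.6 mM Mg2+) and prelabeled overnight with 0.5 µCi/mL myo-[3H]inositol. Drugs were made up at 10 mM in ethanol (stock), diluted in basal medium and tested at 10 µM with 2 mM extracellular Ca2+ at 37 °C. [3H]IP accumulation (phospholipase C activity) is given as % of the maximal response to 10 mM Ca2+, mean ±S.E.M.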
For `COc1ccc(S(=O)(=O)NC(CNC(C)c2cccc(OC)c2)Cc2ccccc2)cc1` (centres undefined), the Accumulation worked out at 34%.

Take `CC(NCC(Cc1ccccc1)NS(=O)(=O)c1ccc(Cl)cc1)c1cccc2ccccc12` (centres undefined): the Accumulation was 38%.

Turning to `CC(NCC(Cc1ccccc1)NS(=O)(=O)c1ccc([N+](=O)[O-])cc1)c1ccccc1` (centres undefined), the Accumulation worked out at 8%.

As for `Cc1ccc(S(=O)(=O)NC(CNC(C)c2cccc3ccccc23)Cc2ccccc2)cc1` (centres undefined), the Accumulation amounted to 68%.

Turning to `COc1ccc(S(=O)(=O)NC(CNC(C)c2cccc3ccccc23)Cc2ccccc2Cl)cc1` (centres undefined), the Accumulation stood at 60%.

For the compound `CC(NCC(Cc1ccccc1)NS(=O)(=O)c1ccc(N)cc1)c1ccccc1` (centres undefined), the Accumulation came out at 2%.

With `COc1ccc(S(=O)(=O)NC(CNC(C)c2cccc3ccccc23)Cc2ccccc2)cc1` (centres undefined), the Accumulation is 80%.

Consider `CC(NCC(Cc1ccccc1)NS(=O)(=O)c1ccccc1Cl)c1cccc2ccccc12` (centres undefined), for which the Accumulation is 79%.

In the case of `COc1ccc(S(=O)(=O)NC(CNC(C)c2cccc3ccccc23)Cc2ccccc2)cc1OC` (centres undefined), the Accumulation came out at 97%.

In the case of `COc1cccc([C@@H](C)NCCCc2ccccc2Cl)c1`, the Accumulation is 106%.

With `CC(NCC(Cc1ccccc1)NS(=O)(=O)c1ccccc1)c1cccc2ccccc12` (centres undefined), the Accumulation was found to be 78%.

As to `COc1ccc(CC(CNC(C)c2cccc3ccccc23)NS(=O)(=O)c2ccc(OC)cc2)cc1` (centres undefined), the Accumulation came out at 45%.

For `COc1ccc(S(=O)(=O)NC(CNC(C)c2cccc3ccccc23)Cc2ccc3c(c2)OCO3)cc1` (centres undefined), the Accumulation was 47%.

As for `CC(NCC(Cc1ccccc1)NS(=O)(=O)c1ccc(C(F)(F)F)cc1)c1cccc2ccccc12` (centres undefined), the Accumulation worked out at 27%.

As for `CC(NCC(Cc1ccccc1)NS(=O)(=O)c1ccc([N+](=O)[O-])cc1)c1cccc2ccccc12` (centres undefined), the Accumulation came out at 28%.

Consider `COc1ccc(S(=O)(=O)NC(CNC(C)c2cccc3ccccc23)Cc2ccccc2OC)cc1` (centres undefined), for which the Accumulation turned out to be 65%.

Regarding `Cc1ccc(S(=O)(=O)NC(CNC(C)c2ccccc2)Cc2ccccc2)cc1` (centres undefined), the Accumulation came out at 16%.

As for `COc1cccc(C(C)NCC(Cc2ccccc2)NS(=O)(=O)c2ccc(C)cc2)c1` (centres undefined), the Accumulation was 36%.

For the compound `CC(NCC(Cc1ccccc1)NS(=O)(=O)c1cccc(Cl)c1)c1cccc2ccccc12` (centres undefined), the Accumulation is 83%.
